Structures can show the parent of a compound that is named as a salt. Active and inactive are the calls of the source. The rule behind the calls is not given here.
Experiments:
[1] = target: T1, Extracellular calcium-sensing receptor (Homo sapiens) (UniProt P41180); assay: Positive allosteric modulation of calcium sensing receptor by cell based assay relative to control; type: functional
T1 sequence (whole entry): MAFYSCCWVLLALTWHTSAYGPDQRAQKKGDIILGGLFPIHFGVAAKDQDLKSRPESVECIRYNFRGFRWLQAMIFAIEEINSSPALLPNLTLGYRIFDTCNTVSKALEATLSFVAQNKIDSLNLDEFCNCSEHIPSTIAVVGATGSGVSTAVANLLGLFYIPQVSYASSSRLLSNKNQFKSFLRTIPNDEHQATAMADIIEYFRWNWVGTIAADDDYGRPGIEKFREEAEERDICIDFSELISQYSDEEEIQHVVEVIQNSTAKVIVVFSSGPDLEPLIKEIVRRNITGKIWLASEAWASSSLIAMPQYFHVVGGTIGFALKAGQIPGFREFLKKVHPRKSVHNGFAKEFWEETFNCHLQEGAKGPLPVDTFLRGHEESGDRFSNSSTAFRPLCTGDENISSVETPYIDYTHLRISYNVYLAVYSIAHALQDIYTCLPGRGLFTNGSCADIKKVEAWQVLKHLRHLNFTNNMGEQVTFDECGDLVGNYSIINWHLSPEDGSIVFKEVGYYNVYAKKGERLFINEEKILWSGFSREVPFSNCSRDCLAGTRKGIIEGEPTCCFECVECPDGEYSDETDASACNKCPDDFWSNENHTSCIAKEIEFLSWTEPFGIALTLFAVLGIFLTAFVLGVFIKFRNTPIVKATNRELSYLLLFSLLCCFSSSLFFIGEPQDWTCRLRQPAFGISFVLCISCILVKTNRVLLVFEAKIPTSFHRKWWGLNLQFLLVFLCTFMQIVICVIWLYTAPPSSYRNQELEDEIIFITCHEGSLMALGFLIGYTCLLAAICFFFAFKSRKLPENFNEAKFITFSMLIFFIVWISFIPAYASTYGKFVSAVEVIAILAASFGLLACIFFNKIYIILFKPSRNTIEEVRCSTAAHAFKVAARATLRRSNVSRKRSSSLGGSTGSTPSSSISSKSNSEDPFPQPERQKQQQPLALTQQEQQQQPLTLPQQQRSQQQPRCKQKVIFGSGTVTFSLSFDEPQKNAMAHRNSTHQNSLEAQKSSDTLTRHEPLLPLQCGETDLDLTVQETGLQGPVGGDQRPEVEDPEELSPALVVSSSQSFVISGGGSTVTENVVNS
Method in brief: (§1)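 R-SAT cell-based functional assay; cells kept in DMEM with 0.8 mM MgCl2 and 1.6 mM CaCl2 to raise sensitivity. Means of at least three independent experiments, standard deviation reported.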

[2] = target: T2, Extracellular calcium-sensing receptor (Homo sapiens, UniProt P41180); assay: Positive allosteric modulation of calcium sensing receptor by cell based assay; type: functional; method in brief: as §1
T2 sequence (P41180 whole entry): T1 sequence (whole entry)

[3] = target: T1, Extracellular calcium-sensing receptor (Homo sapiens); assay: Positive allosteric modulation of calcium sensing receptor by phosphatidyl inositol hydrolysis assay; type: functional
[4] = Intrinsic clearance in human liver microsomes; type: ADME, Microsome
[5] = target: T3, Parathyroid hormone/parathyroid hormone-related peptide receptor (Homo sapiens) (UniProt Q03431); assay: Activation of human PTH1 receptor
T3 sequence (whole entry): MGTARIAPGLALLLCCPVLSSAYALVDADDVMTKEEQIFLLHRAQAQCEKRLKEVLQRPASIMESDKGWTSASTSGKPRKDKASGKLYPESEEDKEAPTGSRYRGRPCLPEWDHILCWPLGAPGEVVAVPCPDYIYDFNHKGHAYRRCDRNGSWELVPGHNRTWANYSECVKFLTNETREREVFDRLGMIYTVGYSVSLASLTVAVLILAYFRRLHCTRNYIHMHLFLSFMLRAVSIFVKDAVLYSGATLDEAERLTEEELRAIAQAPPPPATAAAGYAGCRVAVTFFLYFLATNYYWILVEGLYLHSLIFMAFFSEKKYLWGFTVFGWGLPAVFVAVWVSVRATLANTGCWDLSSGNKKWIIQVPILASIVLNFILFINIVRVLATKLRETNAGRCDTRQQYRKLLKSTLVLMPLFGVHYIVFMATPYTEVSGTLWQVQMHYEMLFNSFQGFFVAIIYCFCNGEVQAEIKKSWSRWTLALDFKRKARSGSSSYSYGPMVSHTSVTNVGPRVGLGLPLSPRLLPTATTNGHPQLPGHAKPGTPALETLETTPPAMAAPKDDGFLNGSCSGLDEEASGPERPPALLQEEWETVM

Homo sapiens = species: Homo sapiens; assay: Activation of human GABAB receptor
Rattus norvegicus = assay: Reduction of parathyroid hormone level in Sprague-Dawley rat at up to 10 mg/kg, sc after 1 hr by ELISA; type: functional, organism-based; design: dose 10 mg/kg
Method in brief: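 Male Sprague–Dawley rats dosed subcutaneously; blood sampled 1 h post-dose and plasma PTH measured by ELISA.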

[6] = target: T1, Extracellular calcium-sensing receptor (Homo sapiens); assay: Positive allosteric modulation of calcium sensing receptor at 10 nM by cell based assay relative to control; type: functional
[7] = target: T1, Extracellular calcium-sensing receptor (Homo sapiens); assay: Positive allosteric modulation of calcium sensing receptor at 10 nM by cell based assay; type: functional

| SMILES | Efficacy [1] [%] | EC50 [2] [nM] | also measured |
| --- | --- | --- | --- |
| Cc1ccc([C@@](C)(O)c2nc3ccccc3s2)c(C)c1 | 79 | 79.4 | Activity [3]: Active |
| CC(O)(c1nc2ccccc2s1)c1ccc(Cl)cc1Cl (stereo not given) | 82 | 100 | microsomal CLint [4]: 66 µL/min/mg |
| Cc1ccc([C@](C)(O)c2nc3ccccc3s2)c(C)c1 | 83 | 10 | Activity [3]: Active |
| Cc1cc(Cl)ccc1C(C)(O)c1nc2ccccc2s1 (stereo not given) | 94 | 31.6 |  |
| Cc1cc(C(C)(O)c2nc3ccccc3s2)ccc1F (stereo not given) | 62 | 158 |  |
| Cc1ccccc1C(C)(O)c1nc2ccccc2s1 (stereo not given) | 72 | 251 |  |
| Cc1cc(C)c2c(c1)C(O)(c1nc3ccccc3s1)CCC2 (stereo not given) | 81 | 316 |  |
| Cc1ccc(C(C)(O)c2nc3ccccc3s2)c(C)c1 (stereo not given) | 91 | 25.1 | Activity [5]: inactive; Activity (Homo sapiens): inactive; Activity [3]: Active; microsomal CLint [4]: 396 µL/min/mg; Activity (Rattus norvegicus): Active |
| CC(O)(c1ccc2ccccc2c1)c1nc2ccccc2s1 (stereo not given) | 53 | 631 |  |
| Cc1ccc(C(O)c2nc3ccccc3s2)c(C)c1 (stereo not given) |  |  | Activity [6]: inactive; Activity [7]: inactive |
| CC(O)(c1ccc(Cl)cc1)c1nc2ccccc2s1 (stereo not given) | 68 | 398 | microsomal CLint [4]: > 200 µL/min/mg |
| COc1ccccc1C(C)(O)c1nc2ccccc2s1 (stereo not given) | 26 | 3980 |  |
| CC(O)(c1ccc(Cl)c(Cl)c1)c1nc2ccccc2s1 (stereo not given) | 62 | 100 |  |
| Cc1ccc(C(C)c2nc3ccccc3s2)c(C)c1 (stereo not given) | 88 | 2510 |  |
| C[C@@H](NCCCc1cccc(C(F)(F)F)c1)c1cccc2ccccc12 [CINACALCET HYDROCHLORIDE] | 115 | 20 |  |
| Cc1ccc(C(O)(c2nc3ccccc3s2)C2CC2)c(C)c1 (stereo not given) | 76 | 200 |  |
| C=C(c1nc2ccccc2s1)c1ccc(C)cc1C |  |  | Activity [6]: inactive; Activity [7]: inactive |
| OC(c1ccccc1)(c1ccc(Cl)c(Cl)c1)c1nc2ccccc2s1 (stereo not given) |  |  | Activity [6]: inactive; Activity [7]: inactive |

From ChEMBL document CHEMBL1255510, “Discovery of a class of calcium sensing receptor positive allosteric modulators; 1-(benzothiazol-2-yl)-1-phenylethanols” (Bioorg Med Chem Lett, 2010)
